Assay [1] in a line: S. cerevisiae growth inhibition in permissive medium (OD615), pilot counter-assay for S. cerevisiae lifespan shortening project, permissive growth control (AID 705;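 active = growth inhibition above 25% in both replicates, a cutoff set 3 SD above the mean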). Conditions: OD615, 24 h, at 10 µM, stronger effect = higher value. The essentials: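 System: S. cerevisiae with engineered DeaD lifespan system / Measured by: absorbance (optical density) at 615 nm / Read-out: reduction in yeast growth (OD615) / Times: 4 h cell pre-growth, 24 h exposure at 30 °C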

Assay [2] in a line: S. cerevisiae growth inhibition in restrictive medium, OD615, pilot screen, restrictive growth control, yeast lifespan reduction project (AID 706;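 active = growth inhibition above a set limit, 3 SD over mean compound inhibition, in both replicates, cut at about 43% in these data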;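 note: modified DeaD lifespan yeast strain shifted to restrictive glucose medium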). Conditions: OD615, 48 h, at 10 µM, stronger effect = higher value. The essentials: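 System: Engineered S. cerevisiae DeaD strain | Buffer or medium: Glucose-based CSMM-D restrictive medium | Schedule: 4 h pre-incubation, 48 h exposure at 30 °C | Technique: Optical density at 615 nm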

Assay [3] in a line: doxorubicin toxicity protection in MRP-1 cells – H69AR cells, CellTiter-Glo, duplicate, MRP-1 activator project, pilot screen (AID 807;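 active = viability increase at or above a cutoff of the median across tested compounds plus 3 SD, cut at about 8.5% in these data, passing the limit was not always enough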;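 note: compound pretreatment 18-22 h then 72 h combined with doxorubicin; 0% = doxorubicin alone and 100% = vehicle without doxorubicin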). The settings on record: H69AR viability with doxorubicin, CellTiter-Glo luminescence; at 10 µM; stronger effect = higher value. A general note: Cellular ATP, detected with luciferase, serves as a proxy for viable cell number.
Assay [4] can be described thus: viability of HCT116 without oncogenic beta-catenin – human colon tumor cells, pilot screen (AID 823;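 active = cell viability at or below a set limit in both duplicate runs, the limit being the all-compound median minus 4 SD, cut at about 23% in these data, passing the limit was not always enough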;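 note: 0% = wells killed by 20 µM Hyamine and 100% = untreated DMSO cell wells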). The settings on record: HCT116 beta-catenin knockout viability, CellTiter-Glo, 60 h; at 10 µM; stronger effect = lower value.
Assay [5] is described as follows: viability of PTEN-null HCT116 cells – cell-based, HCT116 clonal line, CellTiter-Glo, pilot screen (AID 824;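 active = viability at or below 27.92% in each of two runs, the all-compound median minus 4 SD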;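 note: 0% = 20 µM Hyamine control and 100% = vehicle cell control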). The settings on record: HCT116 PTEN-deleted viability, 60 h, at 10 µM, stronger effect = lower value.
The nature of assay [6]: RAM pathway blockade in budding yeast – dse1pr::URA3 reporter, 5-FOA selection, pilot screen (AID 869;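 active = inhibition over a set limit, the all-compound mean plus 3 SD, in both replicate runs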;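 note: 0% = DMSO wells with no growth and 100% = 10 µM 1-NA-PP1 with full growth; RAM network block rescues cells from 5-FOA so hits raise OD615 growth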). The settings on record: S. cerevisiae dse1pr::URA3 5-FOA growth, OD615, 2 d; at 10 µM; stronger effect = higher value; strain carries analog-sensitive mutant Cbk1 kinase.
Assay [7] is described as follows: RAM signaling pathway blockade in yeast – S. cerevisiae, Pdr1DBD-CYC8 efflux-inhibited sensitized strain, primary screen (AID 1298).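 Note: 0% = DMSO untreated cells without growth and 100% = 10 µM 1-NA-PP1 full growth; higher means more yeast growth rescued from 5-FOA killing.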 The settings on record: S. cerevisiae cbk1-as DSE1-URA3 strain, 5-FOA growth OD615, 2 d; at 50 µM; stronger effect = higher value.

A number with no mark means an inactive call. Inconclusive results are not listed. Activity calls are given as the source filed them.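 Rule for the calls, unless noted: active = RAM network inhibition above 8.4% in each of two replicates, 3 SD over the compound average; inconclusive = above 8.4% inhibition in only one replicate; inactive = 8.4% inhibition or less in each replicate.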

For `CC(C)Oc1ccc(C2CNC(=O)C2)cc1` (stereo not drawn), the figures for the growth inhibition in assay [1] and in assay [2] were -1.04% and 0.15%, respectively. The viability increase in assay [3] is -0.24%. The viability in assay [4] is 102%; in assay [5], 103%. In addition, in assay [6], the inhibition was 1.04%. In assay [7], the RAM network inhibition was 0.1%.
Regarding `NC(=O)C1(N2CCCCC2)CCN(C(=O)c2cccs2)CC1`, the growth inhibition in assay [1] is -8.17%; in assay [2], -16.6%. The viability increase in assay [3] is 0.57%. Further, the viability is 105% in assay [4] and 92.3% in assay [5]. The inhibition in assay [6] was 0.955%. Besides, the RAM network inhibition in assay [7] is 1.19%.
As for `Cn1c(C(=O)NC2CCCC2)cc2c(=O)n(C)c3ccccc3c21`, the growth inhibition in assay [1] is -12.6%; in assay [2] it was 3.59%. The viability increase in assay [3] is -2.84%. Moreover, the viability was 84.3% in assay [4] and 87.4% in assay [5]. Besides, in assay [6], the inhibition is 1.21%. Besides, in assay [7], the RAM network inhibition was 7.72%.
On to `CCCCOCCCNC(=O)Cc1cccs1`, for which the growth inhibition is -16.7% in assay [1] and -10.3% in assay [2]. In addition, the viability increase in assay [3] is -2.03%. The viability is 91.8% in assay [4] and 90% in assay [5]. Further, the inhibition in assay [6] is 0.465%. The RAM network inhibition in assay [7] was 5.12%.
As to `COc1ccc(OC)c(S(=O)(=O)n2nc(-c3ccccc3)cc2N)c1`, the growth inhibition is -6.75% in assay [1] and -2.54% in assay [2]. In addition, in assay [3], the viability increase is -2.02%. In addition, the viability in assay [4] was 104%; in assay [5] it was 103%. The inhibition in assay [6] was 0.795%. In addition, the RAM network inhibition in assay [7] is 1.93%.
`CCCc1c(C(=O)OCC)[nH]c2c1C(=O)CCC2`: the growth inhibition was 1.82% in assay [1] and 2.14% in assay [2]. In addition, the viability increase in assay [3] was -2.07%. Moreover, the viability in assay [4] was 107%; in assay [5], 95.3%. Moreover, in assay [6], the inhibition was 1.46%. The RAM network inhibition in assay [7] is 2.61%.
In the case of `Cc1ccc2oc(=O)c3cnn(CC(=O)N4CCN(c5ccccn5)CC4)c3c2c1`, the growth inhibition in assay [1] was -7.07%; in assay [2], -17.7%. Further, the viability increase in assay [3] was -1.28%. For the same compound, the results for the viability in assay [4] and in assay [5] were 91.8% and 87.6%, respectively. Further, the inhibition in assay [6] was 1.41%. In addition, the RAM network inhibition in assay [7] was -0.31%.
In the case of `O=c1cnn(-c2ccccc2)c(-c2ccccc2)c1`, the growth inhibition in assay [1] is -15.7%; in assay [2], -5.25%. In addition, in assay [3], the viability increase was -6.23%. Moreover, the viability is 31.1% in assay [4] and 24% (active) in assay [5]. In assay [6], the inhibition is 2.04%. Also, in assay [7], the RAM network inhibition is 1.25%.
For the compound `COc1cccc(-n2c(Cc3cc(=O)[nH]c(=O)[nH]3)nnc2SCC(=O)N2CCCCC2)c1`, the growth inhibition is -2.5% in assay [1] and -0.925% in assay [2]. In assay [3], the viability increase was -1.49%. Moreover, the viability in assay [4] was 112%; in assay [5], 96.8%. In assay [6], the inhibition was 1.77%. In assay [7], the RAM network inhibition was 5.28%.
Consider `COc1ccc(C2=CC(c3ccc(Cl)cc3)n3cnnc3N2)cc1OC` (stereo not drawn), for which the growth inhibition in assay [1] is -1.79%; in assay [2], 2.91%. Besides, the viability increase in assay [3] is -2.06%. Further, the values for the viability in assay [4] and in assay [5] were 97.3% and 87%, respectively. Further, the inhibition in assay [6] is 0.37%. Also, the RAM network inhibition in assay [7] is 0.78%.
Regarding `COCCNS(=O)(=O)c1ccc(C2CNC(=O)C2)cc1` (stereo not drawn), the growth inhibition is -7.18% in assay [1] and -6.89% in assay [2]. Further, the viability increase in assay [3] is -1.08%. Further, the viability in assay [4] was 110%; in assay [5], 104%. The inhibition in assay [6] was 2.2%. Also, in assay [7], the RAM network inhibition is -1.51%.
Regarding `Cc1cc(NC(=O)CSc2cn(C)c3ccccc23)no1`, the results for the growth inhibition in assay [1] and in assay [2] were -8.73% and 4.95%, respectively. The viability increase in assay [3] is -2.87%. Moreover, the viability was 97.6% in assay [4] and 99.1% in assay [5]. Moreover, in assay [6], the inhibition is 0.48%. In addition, in assay [7], the RAM network inhibition was 1.44%.
Consider `COc1ccc(-c2nnc(COc3ccc4ccccc4c3)o2)cc1OC`, for which the growth inhibition in assay [1] was -7.47%; in assay [2], -22.7%. Besides, in assay [3], the viability increase was -0.12%. Moreover, the figures for the viability in assay [4] and in assay [5] were 99.7% and 91.6%, respectively. Also, the inhibition in assay [6] was 1.22%. Further, in assay [7], the RAM network inhibition was 8.07%.
On to `N#Cc1nc(-c2ccccc2F)oc1NC1CCCCC1`, for which the growth inhibition was -18.3% in assay [1] and -17.6% in assay [2]. In assay [3], the viability increase is -2.53%. Further, the values for the viability in assay [4] and in assay [5] were 87.7% and 87.6%, respectively. Further, the inhibition in assay [6] is 0.64%. The RAM network inhibition in assay [7] is 6%.
In the case of `CCOC(=O)c1ccccc1NC(=O)CN(c1cccc(OC)c1)S(C)(=O)=O`, the growth inhibition in assay [1] was -7.1%; in assay [2], -3.34%. Also, the viability increase in assay [3] was -5.04%. In addition, the viability was 91.7% in assay [4] and 83.3% in assay [5]. For the same compound, the inhibition in assay [6] is 1.65%. Also, in assay [7], the RAM network inhibition is 4.56%.
In the case of `O=C1CC(c2ccc(S(=O)(=O)NC3CC3)cc2)CN1` (stereo not drawn), the growth inhibition in assay [1] is -9.26%; in assay [2], -7.47%. Moreover, the viability increase in assay [3] was -2.08%. Besides, the figures for the viability in assay [4] and in assay [5] were 110% and 103%, respectively. Further, the inhibition in assay [6] was 0.075%. Also, the RAM network inhibition in assay [7] is -0.6%.
Consider `CCCCCn1c(CNC(C)=O)nc2ccccc21`, for which the results for the growth inhibition in assay [1] and in assay [2] were -11.1% and -13.2%, respectively. Further, the viability increase in assay [3] was 0.03%. The viability was 93.5% in assay [4] and 97.7% in assay [5]. In addition, the inhibition in assay [6] is 0.54%. Besides, in assay [7], the RAM network inhibition was 7.59%.
Consider `COc1cc(OC)cc(OCC(O)Cn2cnc3cc(C)c(C)cc32)c1` (stereo not drawn), for which the growth inhibition was -4.53% in assay [1] and -8.79% in assay [2]. Also, the viability increase in assay [3] was -5.24%. Further, the figures for the viability in assay [4] and in assay [5] were 80.2% and 80.3%, respectively. The inhibition in assay [6] was 1.33%. The RAM network inhibition in assay [7] is -0.82%.
On to `COc1ccc(Cl)cc1N(CC(=O)N1CCN(Cc2ccccc2)CC1)S(C)(=O)=O`, for which the growth inhibition in assay [1] was -5.27%; in assay [2], -11.1%. In addition, the viability increase in assay [3] is -0.51%. Further, the viability is 95.9% in assay [4] and 92.8% in assay [5]. In assay [6], the inhibition is 1.38%. In assay [7], the RAM network inhibition was 0.41%.
With `COc1ccc(N2C(=O)c3ccccc3NC23CCCCC3)cc1`, the growth inhibition in assay [1] was -13.4%; in assay [2], -9.03%. In addition, the viability increase in assay [3] is -1.34%. The viability is 94.8% in assay [4] and 91.5% in assay [5]. The inhibition in assay [6] was 0.47%. In addition, the RAM network inhibition in assay [7] is 1.91%.
For `CC(=O)N1CCc2cc(C(=O)CN3CCC(C)CC3)ccc21`, the growth inhibition in assay [1] was -5.91%; in assay [2] it was -4.73%. The viability increase in assay [3] was -2.46%. The figures for the viability in assay [4] and in assay [5] were 104% and 93.6%, respectively. In assay [6], the inhibition is 1.56%. Also, the RAM network inhibition in assay [7] was 7.51%.
Turning to `COc1ccc(OC)c(C2=Nn3c(nnc3-c3ccncc3)SC2)c1`, the growth inhibition in assay [1] is 0.735%; in assay [2] it was 11.2%. Further, the viability increase in assay [3] was -2.51%. Moreover, the values for the viability in assay [4] and in assay [5] were 78.1% and 71.1%, respectively. The inhibition in assay [6] was 0.84%. In addition, the RAM network inhibition in assay [7] was 5.82%.
In the case of `O=C(Nc1ccccc1F)C1CCCN(S(=O)(=O)c2cccc3cccnc23)C1` (stereo not drawn), the growth inhibition is -3.46% in assay [1] and -7.69% in assay [2]. In assay [3], the viability increase was -1.63%. In addition, the viability in assay [4] is 92.3%; in assay [5] it was 88.8%. The inhibition in assay [6] is 1.49%. The RAM network inhibition in assay [7] was 2.96%.
In the case of `CCCc1cc(=O)[nH]c(SCC(=O)N2CCN(S(=O)(=O)c3ccc(C)cc3)C2)n1`, the growth inhibition was -4.67% in assay [1] and -21.2% in assay [2]. Also, the viability increase in assay [3] is -1.75%. The viability was 98.8% in assay [4] and 85.6% in assay [5]. In addition, the inhibition in assay [6] was 2.64%. Further, the RAM network inhibition in assay [7] was 3.8%.

As usually defined, the viability is a read-out of living cells in per cent, often relative to untreated cells. The term inhibition denotes the share of the control response that was lost under treatment.

The values are drawn from PubChem BioAssay.
